Assay results reported in ChEMBL document CHEMBL3784974, “Design and Structural Characterization of Potent and Selective Inhibitors of Phosphatidylinositol 4 Kinase IIIβ” (J Med Chem, 2016).
pIC50: −log10 of the molar value.

Assays:
[1] = Inhibition of GST-tagged recombinant human full length PI4K3beta expressed in insect cells preincubated for 15 mins followed by addition of cold ATP/gamma32P-ATP measured after 30 mins in presence of MgCl2
Procedure, shortened: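 Membrane-capture radiometric assay. Purchased enzyme, final 2.5 nM. Enzyme preincubated 15 min with inhibitor (diluted in 10% DMSO), then 30 min reaction. Final: 20 mM Bis-Tris propane pH 7.5, 10 mM MgCl2, 0.075 mM Triton X-100, 0.5 mM EGTA, 1 mM DTT, 100 µM PI in PI:DOPS:DOPC, 500 ng/µL BSA, 2% DMSO, 10 µM ATP, 1 uCi γ32P-ATP. Product spotted on nitrocellulose, washed in 1M NaCl/1% phosphoric acid, phosphorimaged.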

[2] = molecular target: Phosphatidylinositol 4,5-bisphosphate 3-kinase catalytic subunit gamma isoform (Homo sapiens, UniProt P48736); experiment: Inhibition of histidine-tagged recombinant human full length PI3Kgamma expressed in insect cells preincubated for 15 mins followed by addition of cold ATP/gamma32P-ATP measured after 15 mins in presence of MgCl2
Hepatitis C virus = experiment: Antiviral activity against HCV genotype 2a J6/JFH1 infected in human Huh7.5 cells after 3 days by gaussia luciferase assay; assay type: functional, organism-based, Hepacivirus hominis; settings: subtype 2a J6/JFH1, Huh-7, 72 h
Procedure, shortened: (§1)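 Huh7.5 cells stably infected with J6/JFH1-GLuc, kept in DMEM/10% FBS, glutamine, NEAA, pen/strep at 37 °C, 5% CO2. 10,000 cells/well; serially diluted compound added 1 h after plating; 3-day incubation. Replication read as Gaussia luciferase activity in supernatant; viability by Presto Blue.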

[3] = Cytotoxicity against human Huh7.5 cells after 3 days by presto blue assay; assay type: cell-based, Huh-7; procedure, shortened: as §1
[4] = molecular target: T1, Phosphatidylinositol 3-kinase C2 domain-containing subunit gamma (Homo sapiens, UniProt O75747); experiment: Inhibition of N-terminal GST-tagged recombinant human full length PI3KC2gamma expressed in baculovirus infected Sf21 insect cells preincubated for 15 mins followed by addition of cold ATP/gamma32P-ATP measured after 15 mins
T1 sequence (O75747 whole entry): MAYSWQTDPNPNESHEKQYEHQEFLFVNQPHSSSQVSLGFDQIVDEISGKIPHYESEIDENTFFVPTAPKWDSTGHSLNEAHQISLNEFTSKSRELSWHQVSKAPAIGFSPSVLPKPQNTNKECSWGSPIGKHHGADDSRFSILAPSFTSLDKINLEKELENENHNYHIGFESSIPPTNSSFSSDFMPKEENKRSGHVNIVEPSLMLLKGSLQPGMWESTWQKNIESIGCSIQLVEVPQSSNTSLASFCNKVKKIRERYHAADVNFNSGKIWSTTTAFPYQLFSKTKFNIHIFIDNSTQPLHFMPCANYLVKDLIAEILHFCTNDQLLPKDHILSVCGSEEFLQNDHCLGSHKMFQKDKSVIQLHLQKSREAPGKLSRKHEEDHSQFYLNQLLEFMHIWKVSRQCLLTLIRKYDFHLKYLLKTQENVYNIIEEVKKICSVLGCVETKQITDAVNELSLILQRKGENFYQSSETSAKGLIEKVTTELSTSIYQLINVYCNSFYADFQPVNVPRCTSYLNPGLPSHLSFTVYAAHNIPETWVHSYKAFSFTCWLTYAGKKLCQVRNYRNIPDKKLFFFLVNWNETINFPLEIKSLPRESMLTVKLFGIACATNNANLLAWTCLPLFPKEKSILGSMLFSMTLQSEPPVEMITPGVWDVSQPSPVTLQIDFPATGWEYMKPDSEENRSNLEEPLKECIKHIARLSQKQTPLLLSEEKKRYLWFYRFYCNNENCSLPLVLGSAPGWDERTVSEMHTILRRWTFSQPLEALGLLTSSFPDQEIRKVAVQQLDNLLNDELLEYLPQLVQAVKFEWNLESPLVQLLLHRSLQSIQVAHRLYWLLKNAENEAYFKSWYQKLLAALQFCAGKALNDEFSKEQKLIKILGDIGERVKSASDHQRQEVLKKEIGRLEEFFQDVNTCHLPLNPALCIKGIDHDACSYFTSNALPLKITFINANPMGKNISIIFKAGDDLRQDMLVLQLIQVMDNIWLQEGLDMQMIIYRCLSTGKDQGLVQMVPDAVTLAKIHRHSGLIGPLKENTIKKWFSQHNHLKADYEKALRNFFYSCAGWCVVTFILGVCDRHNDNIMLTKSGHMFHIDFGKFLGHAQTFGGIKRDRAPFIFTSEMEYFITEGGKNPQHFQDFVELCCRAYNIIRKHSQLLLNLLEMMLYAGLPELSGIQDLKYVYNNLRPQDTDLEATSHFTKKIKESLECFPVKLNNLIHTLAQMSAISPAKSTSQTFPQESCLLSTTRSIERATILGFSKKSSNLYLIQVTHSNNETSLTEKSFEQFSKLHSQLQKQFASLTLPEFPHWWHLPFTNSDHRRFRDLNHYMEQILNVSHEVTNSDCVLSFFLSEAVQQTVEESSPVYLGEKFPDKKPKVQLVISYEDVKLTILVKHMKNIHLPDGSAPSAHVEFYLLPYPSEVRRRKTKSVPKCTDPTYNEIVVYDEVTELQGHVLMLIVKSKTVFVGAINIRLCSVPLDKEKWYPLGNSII
Procedure, shortened: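 1 nM PI3KC2γ, 15 min inhibitor preincubation, 15 min reaction. Final: 50 mM HEPES pH 7.5, 100 mM NaCl, 0.03% CHAPS, 10 mM MgCl2, 1 mM EGTA, 2 mM DTT, 100 µM PI (PI:DOPS:DOPC), 500 ng/µL BSA, 2% DMSO, 10 µM ATP, 2 uCi γ32P-ATP. Nitrocellulose capture, phosphorimaging.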

[5] = molecular target: Phosphatidylinositol 4,5-bisphosphate 3-kinase catalytic subunit alpha isoform (Homo sapiens, UniProt P42336); experiment: Inhibition of N-terminal histidine6-tagged recombinant human full length PI3Kalpha expressed in baculovirus infected Sf21 insect cells preincubated for 15 mins followed by addition of cold ATP/gamma32P-ATP measured after 15 mins
Procedure, shortened: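 Radiometric membrane-capture lipid kinase assay. Enzyme premixed with PIP2:DOPS:DOPC vesicles and BSA. Inhibitor diluted in 10% DMSO/kinase buffer, preincubated 15 min, then cold ATP plus γ32P-ATP added and run 15 min. Final conditions: 50mM HEPES pH 7.5, 100mM NaCl, 0.03% CHAPS, 10mM MgCl2, 1mM EGTA, 2mM DTT, 3.3nM PI3Kα, 80µM PIP2, 500ng/µL BSA, 2% DMSO, 10µM ATP, 2uCi γ32P-ATP. Product spotted onto nitrocellulose, washed in 1M NaCl/1% phosphoric acid, phosphorimaged.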

Phosphatidylinositol 4,5-bisphosphate 3-kinase catalytic subunit alpha isoform, sequence (P42336 whole entry, canonical isoform): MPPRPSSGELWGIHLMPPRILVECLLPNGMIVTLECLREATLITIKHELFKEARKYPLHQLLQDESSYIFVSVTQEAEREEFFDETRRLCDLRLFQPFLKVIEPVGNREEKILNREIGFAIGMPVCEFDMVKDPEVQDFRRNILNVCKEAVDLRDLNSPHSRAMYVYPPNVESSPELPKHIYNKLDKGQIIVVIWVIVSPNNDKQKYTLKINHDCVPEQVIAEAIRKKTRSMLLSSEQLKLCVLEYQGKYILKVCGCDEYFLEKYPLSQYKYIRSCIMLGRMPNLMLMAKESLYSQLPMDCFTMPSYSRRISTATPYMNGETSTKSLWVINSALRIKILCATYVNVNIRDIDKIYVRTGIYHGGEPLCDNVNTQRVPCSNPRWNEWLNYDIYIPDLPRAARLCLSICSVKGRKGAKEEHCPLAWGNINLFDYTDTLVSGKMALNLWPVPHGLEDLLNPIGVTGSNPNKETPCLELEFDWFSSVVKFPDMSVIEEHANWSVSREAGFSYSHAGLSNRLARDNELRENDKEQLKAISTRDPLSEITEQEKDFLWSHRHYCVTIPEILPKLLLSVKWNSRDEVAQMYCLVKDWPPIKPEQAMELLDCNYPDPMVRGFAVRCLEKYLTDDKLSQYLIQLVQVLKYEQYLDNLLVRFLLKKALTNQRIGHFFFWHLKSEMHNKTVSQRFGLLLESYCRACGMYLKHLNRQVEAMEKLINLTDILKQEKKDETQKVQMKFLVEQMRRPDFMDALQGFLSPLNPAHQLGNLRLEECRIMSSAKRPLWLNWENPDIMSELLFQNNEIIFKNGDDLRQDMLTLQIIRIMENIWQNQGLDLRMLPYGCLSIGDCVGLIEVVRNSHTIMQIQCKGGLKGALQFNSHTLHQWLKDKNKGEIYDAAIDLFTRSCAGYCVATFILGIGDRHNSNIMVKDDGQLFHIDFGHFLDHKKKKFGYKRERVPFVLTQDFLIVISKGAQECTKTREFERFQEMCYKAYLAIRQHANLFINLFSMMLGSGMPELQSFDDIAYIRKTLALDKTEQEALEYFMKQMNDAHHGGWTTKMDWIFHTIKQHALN
Phosphatidylinositol 4,5-bisphosphate 3-kinase catalytic subunit gamma isoform, sequence (P48736 whole entry, canonical isoform): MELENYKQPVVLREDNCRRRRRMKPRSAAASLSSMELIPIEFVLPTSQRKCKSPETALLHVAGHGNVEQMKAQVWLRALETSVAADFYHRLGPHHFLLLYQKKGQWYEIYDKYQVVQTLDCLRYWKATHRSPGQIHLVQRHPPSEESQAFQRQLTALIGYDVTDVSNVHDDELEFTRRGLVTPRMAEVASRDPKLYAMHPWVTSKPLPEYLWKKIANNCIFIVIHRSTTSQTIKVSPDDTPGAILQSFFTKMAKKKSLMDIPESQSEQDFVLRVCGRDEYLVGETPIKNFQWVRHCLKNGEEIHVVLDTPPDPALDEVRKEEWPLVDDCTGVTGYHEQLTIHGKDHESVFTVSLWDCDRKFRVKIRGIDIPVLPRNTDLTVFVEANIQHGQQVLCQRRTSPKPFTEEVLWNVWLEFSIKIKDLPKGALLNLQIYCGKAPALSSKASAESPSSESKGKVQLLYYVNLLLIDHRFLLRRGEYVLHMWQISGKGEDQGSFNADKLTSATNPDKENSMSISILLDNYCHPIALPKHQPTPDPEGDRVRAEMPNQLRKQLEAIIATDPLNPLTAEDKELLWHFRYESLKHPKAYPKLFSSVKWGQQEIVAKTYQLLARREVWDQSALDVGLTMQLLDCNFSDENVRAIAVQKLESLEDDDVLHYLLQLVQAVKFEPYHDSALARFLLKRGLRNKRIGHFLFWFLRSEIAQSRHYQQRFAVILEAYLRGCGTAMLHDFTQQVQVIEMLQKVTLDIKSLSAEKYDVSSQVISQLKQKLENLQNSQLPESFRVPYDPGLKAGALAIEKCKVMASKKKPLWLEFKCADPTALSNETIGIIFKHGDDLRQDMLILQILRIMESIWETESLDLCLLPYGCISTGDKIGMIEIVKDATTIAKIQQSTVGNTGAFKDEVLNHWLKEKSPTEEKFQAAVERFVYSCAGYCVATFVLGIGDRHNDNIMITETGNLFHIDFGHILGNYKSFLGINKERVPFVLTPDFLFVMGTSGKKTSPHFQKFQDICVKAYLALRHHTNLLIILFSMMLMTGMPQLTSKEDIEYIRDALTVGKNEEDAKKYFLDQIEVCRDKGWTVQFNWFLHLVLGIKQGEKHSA

| Compound | pIC50 [1] | pIC50 [2] | pIC50 (Hepatitis C virus) | CC50 at 72 h [3] [nM] | pIC50 [4] | pIC50 [5] |
| --- | --- | --- | --- | --- | --- | --- |
| COc1ccc(-c2sc(NC(=O)C3CCCC3)nc2C)cc1S(=O)(=O)Nc1ccc(O)cc1 | 8.15 | 5.98 | 6.20 | 14000 | 6.00 | 5.70 |
| COc1ccc(-c2sc(NC(=O)C(C)(C)C)nc2C)cc1S(=O)(=O)Nc1ccc(O)cc1 | 8.44 | 4.70 | 5.89 | 32000 | 6.00 | 5.00 |
